# Screening results: PubChem BioAssay, several laboratories
# Only some compounds are listed: those with a hit (about 12% of all), similar ones and a draw of the others.
# b-catenin transl = beta-catenin nuclear translocation modulation; HeLa beta-catenin nuclear translocation, immunofluorescence imaging; nuclear translocation activity, % at 5 µM; 190,000 tested, 0.3% active; AID 1665;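 active = nuclear translocation activity above 50% at 5 µM, with a well cell count of 50 or more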;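 also: per-cell ratio of nuclear to cytoplasmic median beta-catenin stain intensity; plate controls were DMSO negative control for no effect and GSK-3 inhibitor IX positive control for full effect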
#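 Test system: human HeLa cells, native beta-catenin. Compound dosing: 5 µM primary single dose, 0.1% DMSO, 0.02–20 µM confirmation series. Incubation: compound exposure 24 h at 37°C. Detection: beta-catenin immunostaining with DAPI counterstain, 20x imaging, 6 fields/well. Read-out basis: Nuclear/cytoplasmic beta-catenin signal ratio, % activation.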
# Autophagy mod = modulators of autophagy; MEF GFP-LC3 puncta imaging; test concentration mostly 10 µM; calls only at 10 µM (by protocol); 190,000 tested, 0.98% active; AID 463193;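 active = percentage of spot-positive cells more than 3 SD above its plate mean, without a fluorescence outlier flag or 80% toxicity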;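 also: spot-positive cell cutoff set from DMSO-treated cells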
# MT stabilizer = microtubule stabilizers in HeLa cells. HeLa tubulin immunostaining HCS, 24 h; share of cells brighter than vehicle mean+2SD. % tubulin-high responders, % at 10 µM. 200,000 tested, 0.83% active. AID 2205;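 active = plate Z-score above 3 for both tubulin-high and condensed-nucleus cell shares, with cell loss under 80%, at 10 µM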;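 also: anti alpha tubulin signal scored within the nucleus-defined area of each cell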
# Lmaj promast = inhibitors of Leishmania major promastigote growth; Leishmania major promastigotes, resazurin fluorescence viability; AID 1063; inhibition, % at 10 µM; 200,000 tested, 9% active; in the data active = inhibition above about 50%;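 also: promastigotes grown with compound for 44 hours at 28 °C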
# CHOP inh = blocks CHOP induction under ER stress; CHO-K1 CHOP-promoter luciferase, tunicamycin-induced, 15-18 h; inhibition, % at 10 µM; 220,000 tested, 3.8% active;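 active = compounds that reduced the stress-induced luciferase reporter signal by more than about 70% of percent inhibition, limit read from the data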;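 also: 0% = tunicamycin plus vehicle and 100% = wells without tunicamycin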
# Dynein cargo inh = dynein cargo transport inhibition; 3617.4 mouse cells, GR-EGFP nuclear translocation imaging; test concentration mostly 20 µM; stimulated with dexamethasone, 1 µM; hits give low values; z-score, hits read low; 220,000 tested, 0.47% active; AID 1381;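 active = plate z-score of nuclear minus cytoplasmic receptor signal below a set negative limit, without overly bright fluorescence or cell loss, cut at about -3.5 in these data, passing the limit was not always enough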;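 also: z-score of nuclear minus cytoplasmic ring GR-EGFP intensity difference per well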
#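 Buffer or medium: tet-free, stripped-serum medium; Also added: dexamethasone, 1.0 µM final; Technique: high-content fluorescence imaging after fixation; Times: 48 h induction, 1 h compound, 30 min dex at 37 °C; Read-out: per-cell GR-EGFP intensity, nucleus versus surrounding cytoplasmic ring, well-averaged.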
# Numbers without * were called inactive; i = inactive; nt = no result shown; + = active, no number.
SMILES,b-catenin transl,Autophagy mod,MT stabilizer,Lmaj promast,CHOP inh,Dynein cargo inh
CCc1nnc(NC(=O)[C@@H](NC(=O)c2cccc(S(=O)(=O)N(CC)CC)c2)C(C)C)s1,-2,i,2,-11,83*,0.081
CC1=CC(=O)C=C(C)C1=NOc1ccc([N+](=O)[O-])cc1,-2,i,2,60*,-101,0.22
CCO[C@H]1OC(C(=O)Nc2ccccc2)=C[C@@H](c2csc3ccccc23)[C@@H]1CCCO,1,i,3,58*,8,3.2
CCc1ccc(C2CC(=O)N(c3ccc(F)cc3)C3=C2C(=O)OC3)cc1 (centres undefined),-4,i,4,-2,12,-0.24
COc1ccc(C2CC(=O)C3=C(C2)Nc2ccccc2NC3c2coc3ccccc3c2=O)cc1OC (centres undefined),-1,i,3,93*,28,0.33
COc1ccc(-c2c[n+]3c(n2-c2ccccc2)CCCCC3)cc1,1,i,7,99*,-10,-0.19
O=C(NCc1ccc(Cl)cc1)C1CCN(S(=O)(=O)c2cc([N+](=O)[O-])ccc2Cl)CC1,0,i,2,80*,-26,0.15
CCOC(=O)N1CCC(NS(=O)(=O)c2ccc3c(c2)OCC(=O)N3)CC1,0,i,3,-7,10,-0.68
CCc1ccc2nc(N3C(=O)C(O)=C(C(=O)c4ccco4)C3c3cccs3)sc2c1 (centres undefined),-3,i,2,6,80*,-0.7
CC(=O)c1c(C)[nH]c(C(=O)N2CCN(c3ccc(F)cc3)CC2)c1C,nt,i,4,-7,84*,0.075
O=C(Cc1ccccc1)Nc1scc(-c2ccccc2)c1C(=O)N1CCOCC1,-14,i,3,2,2,1.6
O=C(N/N=C/c1ccccn1)c1cc(-c2ccccc2Cl)n[nH]1,0,i,5,47,-2,-0.7
COc1ccc(/C=N/NC(=O)c2cccc(NC(=O)c3ccccc3Cl)c2)c(OC)c1,0,i,4,53*,4,0.68
O=C(CN1CCN(Cc2ccc3c(c2)OCO3)CC1)Nc1ccc(F)cc1,0,i,4,97*,2,-0.79
C=CCc1ccccc1OCC(=O)OCCNC(=O)c1cccnc1,-3,i,4,-9,43,-0.083
C/C(=N\NC(=O)c1ccc(N/N=C(\C)c2ccc(O)cc2)cc1)c1ccc(O)cc1,-1,nt,nt,nt,40,-0.22
NC(=O)C1CC(=O)N(c2ccc(OCc3ccc(Cl)cc3)cc2)C1 (centres undefined),2,i,3,-8,4,-1.3
Cc1cc(C(=O)COC(=O)c2ccc([N+](=O)[O-])o2)c(C)n1CC1CCCO1 (centres undefined),12,i,5,82*,-11,0.3
COc1ccc(-n2c(COc3cccc4ccccc34)nnc2SCC#N)cc1,-1,i,5,55*,20,1.9
N#Cc1ccc(CSc2ncnc3c2cnn3Cc2ccccc2)cc1,-1,i,1,-7,19,-0.19
O=C(CSc1ccccc1)Nc1ccc(-c2nc3ccccc3[nH]2)cc1,-2,i,2,4,94*,-0.62
CCC(C)c1ccc(NC(=S)NC(C)C2CCCO2)cc1 (centres undefined),0,i,4,4,0,0.96
N#C/C(=C\C=C\c1ccccc1)c1nc(-c2ccc(Cl)cc2)cs1,-3,nt,nt,nt,14,-0.31
CN1CCN(CCCN(Cc2ccco2)C(=S)Nc2ccc(Cl)cc2)CC1,-6,i,3,1,12,-0.85
Cc1cc(C)c(-c2csc(NC(=O)c3cc([N+](=O)[O-])ccc3N3CCOCC3)n2)c(C)c1,nt,i,2,79*,6,-1.2
SMILES,b-catenin transl,Autophagy mod,MT stabilizer,Lmaj promast,CHOP inh,Dynein cargo inh
COCCN=C1Sc2nc3ccc(C)cc3cc2CN1Cc1ccco1,-2,i,2,60*,40,-0.2
COCCNC(=O)CN1CCN(Cc2cccc(Cl)c2)C1=O,-2,nt,6,-8,18,-0.52
Cc1ccc(C(=O)N/N=C\c2ccc([N+](=O)[O-])s2)cn1,-2,i,2,100*,3,-1.2
CCOC(=O)N1CCC(Nc2c(NCCCN(CC)Cc3ccccc3)c(=O)c2=O)CC1,nt,i,4,-8,18,-1.2
CN1c2ccsc2/C(=N/Nc2ccccc2)CS1(=O)=O,-1,+,7,30,-4,-1
COc1ccc(S(=O)(=O)NCC(c2cccnc2)N2CCN(c3ccccc3)CC2)cc1C (centres undefined),2,i,3,97*,57,-0.9
CC(C(=O)NC(C)(C)C)N(Cc1cccs1)C(=O)CCN1CCc2ccccc21 (centres undefined),-2,i,2,26,-3,-0.72
CC(C)(O)C#Cc1ccc(CN2CCN(CCc3ccccc3)C(CCO)C2)s1 (centres undefined),1,i,2,80*,17,-0.24
O=C(Nc1cccc(Cl)c1)Nc1nnc(CSCCOc2ccc(Cl)cc2)s1,0,i,3,9,51,1.3
FC(F)(F)c1cccc(N2CCN(Cc3cccnc3)CC2)c1,0,i,4,88*,30,-0.15
Cc1nn(C)c(C)c1CS(=O)(=O)c1ccccc1,1,i,2,-2,2,-0.79
CC1=C(OC(=O)c2ccccc2)C(C)(C)C(c2ccccc2)OC1=O (centres undefined),nt,i,1,-8,81*,0.33
O=C(Nc1cc(Sc2ccccn2)cc([N+](=O)[O-])c1)c1cccc(F)c1,1,i,8,95*,37,-0.44
Cc1cc(=O)n2c(n1)NC(Nc1cccc(C)c1C)=NC2c1ccccc1 (centres undefined),0,nt,nt,nt,8,0.1
CCCCC(=O)Nc1ccc(C(N)=O)cc1,0,i,2,-9,7,-1.2
COC(=O)NC(=S)N1CCOCC1,1,i,5,-10,2,-1.1
CSC1=C(C#N)C(c2cccc(Br)c2)CC(=O)N1 (centres undefined),1,i,2,-5,35,2.5
O=C(COC(=O)C1CCCN1C(=O)C12CC3CC(CC(C3)C1)C2)c1ccc(Br)cc1 (centres undefined),-2,i,4,-4,67,-0.12
NS(=O)(=O)c1ccc(O)c(N2C(=O)c3cccc4c(C(=O)O)ccc(c34)C2=O)c1,-1,i,3,4,-18,-0.66
O=C(CCN1C(=O)C2C3C=CC(C3)C2C1=O)N1CCN(c2ccccn2)CC1 (centres undefined),-1,i,3,-4,0,-0.35
Cc1ccc2c(c1)c(C)c(C)n2CC(O)Cn1nnc2ccccc21 (centres undefined),-6,i,4,9,84*,-0.43
NNC(=O)c1sc2cc(C(F)(F)F)cnc2c1-c1ccccn1,0,i,3,-1,31,-0.58
CC1=CC(C)(C)N2C(=O)C3(C(C#N)=C(N)OC4=C3C(=O)CCC4)c3c(C)c(C)cc1c32 (centres undefined),1,i,5,14,50,2.6
O=C(NNc1nc2cc3c(cc2s1)OCO3)c1cccc(F)c1,-4,i,6,55*,-28,0.75
COc1cccc([C@@H]2Oc3ccc(OC)cc3C(=O)[C@H]2OC(=O)NCc2ccc3c(c2)OCO3)c1,nt,i,3,5,-1,-0.38
